Data as given in ChEMBL document CHEMBL5724801, “EUbOPEN Chemogenomics Library - Multiplex” (2024).
Several values for one entry are separate records, joined by “and”; a condition that tells them apart may be missing. Identical values can stand only once.

Legend:
Assay type in all cases: toxicity, cell-based
[1] = tested on: Fibroblast; assay: Multiplex assay against human fibroblast
Procedure, shortened: (§1)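 Live cells were stained at seeding with Hoechst33342, BioTracker Green Microtubule Cytoskeleton Dye, MitoTracker Red and Annexin V Alexa Fluor 680, then imaged on a CQ1 microscope at 37°C and 5% CO2 after compound addition. CellPathfinder machine-learning gating split cells into Hoechst high-intensity objects or normal cells. Normal cells were split into healthy, pyknosed or fragmented nuclei, and pyknosed cells into mitotic or apoptotic. Tubulin, mitochondrial-mass and membrane-permeability phenotypes are per cents of healthy-nucleus cells.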

[2] = tested on: U2OS; assay: Multiplex assay against U2OS; settings: human; procedure, shortened: as §1
[3] = tested on: HEK-293T; assay: Multiplex assay against HEK293T; settings: human; procedure, shortened: as §1
[4] = 12 h, 1 µM, compound concentration 1 uM
[5] = 12 h, 10 µM, compound concentration 10 uM
[6] = 24 h, 1 µM, compound concentration 1 uM
[7] = 24 h, 10 µM, compound concentration 10 uM
[8] = 48 h, 1 µM, compound concentration 1 uM
[9] = 48 h, 10 µM, compound concentration 10 uM

Compound: CC(C)COc1ccc(CNC(=O)N(Cc2ccc(F)cc2)C2CCN(C)CC2)cc1 [PIMAVANSERIN]
- Population Apoptotic (%) [1, 4]: 65% and 61%
- Population Fragmented Nuclei (%) [1, 4]: 24% and 40%
- Population Healthy Nuclei (%) [1, 4]: 62% and 42%
- Population Hoechst High Intensity Objects (%) [1, 4]: 0% and 1%
- Population Membrane Permeable-Phenotype (%) [1, 4]: 0% and 7%
- Population Mitochondria Different-Phenotype (%) [1, 4]: 12% and 4%
- Population Mitotic Cells (%) [1, 4]: 34% and 38%
- Population Normal (%) [1, 4]: 100% and 98%
- Population Pyknosed Nuclei (%) [1, 4]: 12% and 16%
- Population Tubulin-Different-Phenotype (%) [1, 4]: 35% and 82%
- Total Cell Count [1, 4]: 179 and 160
- Population Apoptotic (%) [1, 5]: 56% and 51%
- Population Fragmented Nuclei (%) [1, 5]: 18% and 31%
- Population Healthy Nuclei (%) [1, 5]: 65% and 42%
- Population Hoechst High Intensity Objects (%) [1, 5]: 1% and 4%
- Population Membrane Permeable-Phenotype (%) [1, 5]: 0% and 2%
- Population Mitochondria Different-Phenotype (%) [1, 5]: 42% and 32%
- Population Mitotic Cells (%) [1, 5]: 43% and 48%
- Population Normal (%) [1, 5]: 98% and 95%
- Population Pyknosed Nuclei (%) [1, 5]: 16% and 26%
- Population Tubulin-Different-Phenotype (%) [1, 5]: 93% and 81%
- Total Cell Count [1, 5]: 185
- Population Apoptotic (%) [1, 6]: 60% and 52%
- Population Fragmented Nuclei (%) [1, 6]: 21% and 39%
- Population Healthy Nuclei (%) [1, 6]: 65% and 46%
- Population Hoechst High Intensity Objects (%) [1, 6]: 2%
- Population Membrane Permeable-Phenotype (%) [1, 6]: 1% and 4%
- Population Mitochondria Different-Phenotype (%) [1, 6]: 5% and 9%
- Population Mitotic Cells (%) [1, 6]: 39% and 47%
- Population Normal (%) [1, 6]: 97%
- Population Pyknosed Nuclei (%) [1, 6]: 12% and 13%
- Population Tubulin-Different-Phenotype (%) [1, 6]: 47% and 76%
- Total Cell Count [1, 6]: 186 and 157
- Population Apoptotic (%) [1, 7]: 83% and 69%
- Population Fragmented Nuclei (%) [1, 7]: 13% and 27%
- Population Healthy Nuclei (%) [1, 7]: 67% and 50%
- Population Hoechst High Intensity Objects (%) [1, 7]: 4% and 8%
- Population Membrane Permeable-Phenotype (%) [1, 7]: 0% and 3%
- Population Mitochondria Different-Phenotype (%) [1, 7]: 41% and 38%
- Population Mitotic Cells (%) [1, 7]: 16% and 30%
- Population Normal (%) [1, 7]: 95% and 91%
- Population Pyknosed Nuclei (%) [1, 7]: 18% and 21%
- Population Tubulin-Different-Phenotype (%) [1, 7]: 92% and 96%
- Total Cell Count [1, 7]: 170 and 167
- Population Apoptotic (%) [1, 8]: 88% and 52%
- Population Fragmented Nuclei (%) [1, 8]: 27% and 44%
- Population Healthy Nuclei (%) [1, 8]: 62% and 44%
- Population Hoechst High Intensity Objects (%) [1, 8]: 3% and 5%
- Population Membrane Permeable-Phenotype (%) [1, 8]: 1% and 4%
- Population Mitochondria Different-Phenotype (%) [1, 8]: 3% and 12%
- Population Normal (%) [1, 8]: 96% and 94%
- Population Pyknosed Nuclei (%) [1, 8]: 9% and 10%
- Population Tubulin-Different-Phenotype (%) [1, 8]: 45% and 64%
- Total Cell Count [1, 8]: 204 and 167
- Population Apoptotic (%) [1, 9]: 92% and 75%
- Population Fragmented Nuclei (%) [1, 9]: 15% and 30%
- Population Healthy Nuclei (%) [1, 9]: 67% and 53%
- Population Hoechst High Intensity Objects (%) [1, 9]: 12% and 6%
- Population Membrane Permeable-Phenotype (%) [1, 9]: 0% and 3%
- Population Mitochondria Different-Phenotype (%) [1, 9]: 44% and 41%
- Population Normal (%) [1, 9]: 87% and 93%
- Population Pyknosed Nuclei (%) [1, 9]: 17% and 16%
- Population Tubulin-Different-Phenotype (%) [1, 9]: 91% and 92%
- Total Cell Count [1, 9]: 163 and 159
- Population Apoptotic (%) [2, 4]: 84% and 100%
- Population Fragmented Nuclei (%) [2, 4]: 23% and 11%
- Population Healthy Nuclei (%) [2, 4]: 67% and 80%
- Population Hoechst High Intensity Objects (%) [2, 4]: 2% and 0%
- Population Membrane Permeable-Phenotype (%) [2, 4]: 6%
- Population Mitochondria Different-Phenotype (%) [2, 4]: 3% and 4%
- Population Mitotic Cells (%) [2, 4]: 16% and 0%
- Population Normal (%) [2, 4]: 97% and 99%
- Population Pyknosed Nuclei (%) [2, 4]: 9% and 7%
- Population Tubulin-Different-Phenotype (%) [2, 4]: 5% and 6%
- Total Cell Count [2, 4]: 265 and 136
- Population Apoptotic (%) [2, 5]: 67% and 71%
- Population Fragmented Nuclei (%) [2, 5]: 23% and 18%
- Population Healthy Nuclei (%) [2, 5]: 48% and 54%
- Population Hoechst High Intensity Objects (%) [2, 5]: 5% and 4%
- Population Membrane Permeable-Phenotype (%) [2, 5]: 48% and 26%
- Population Mitochondria Different-Phenotype (%) [2, 5]: 73% and 70%
- Population Mitotic Cells (%) [2, 5]: 32% and 28%
- Population Normal (%) [2, 5]: 94% and 95%
- Population Pyknosed Nuclei (%) [2, 5]: 27% and 26%
- Population Tubulin-Different-Phenotype (%) [2, 5]: 77% and 52%
- Total Cell Count [2, 5]: 202 and 124
- Population Apoptotic (%) [2, 6]: 92% and 78%
- Population Fragmented Nuclei (%) [2, 6]: 22% and 11%
- Population Healthy Nuclei (%) [2, 6]: 67% and 80%
- Population Hoechst High Intensity Objects (%) [2, 6]: 2% and 1%
- Population Membrane Permeable-Phenotype (%) [2, 6]: 10% and 11%
- Population Mitochondria Different-Phenotype (%) [2, 6]: 4% and 8%
- Population Mitotic Cells (%) [2, 6]: 7% and 21%
- Population Normal (%) [2, 6]: 97% and 98%
- Population Pyknosed Nuclei (%) [2, 6]: 9% and 8%
- Population Tubulin-Different-Phenotype (%) [2, 6]: 6%
- Total Cell Count [2, 6]: 294 and 163
- Population Apoptotic (%) [2, 7]: 88% and 79%
- Population Fragmented Nuclei (%) [2, 7]: 28% and 16%
- Population Healthy Nuclei (%) [2, 7]: 40% and 50%
- Population Hoechst High Intensity Objects (%) [2, 7]: 10% and 3%
- Population Membrane Permeable-Phenotype (%) [2, 7]: 32% and 30%
- Population Mitochondria Different-Phenotype (%) [2, 7]: 67% and 75%
- Population Mitotic Cells (%) [2, 7]: 11% and 20%
- Population Normal (%) [2, 7]: 89% and 96%
- Population Pyknosed Nuclei (%) [2, 7]: 31% and 33%
- Population Tubulin-Different-Phenotype (%) [2, 7]: 49%
- Total Cell Count [2, 7]: 214 and 135
- Population Apoptotic (%) [2, 8]: 87% and 92%
- Population Fragmented Nuclei (%) [2, 8]: 19% and 12%
- Population Healthy Nuclei (%) [2, 8]: 68% and 76%
- Population Hoechst High Intensity Objects (%) [2, 8]: 2% and 1%
- Population Membrane Permeable-Phenotype (%) [2, 8]: 6% and 5%
- Population Mitochondria Different-Phenotype (%) [2, 8]: 5%
- Population Mitotic Cells (%) [2, 8]: 12% and 7%
- Population Normal (%) [2, 8]: 97% and 98%
- Population Pyknosed Nuclei (%) [2, 8]: 12% and 11%
- Population Tubulin-Different-Phenotype (%) [2, 8]: 4% and 2%
- Total Cell Count [2, 8]: 393 and 234
- Population Apoptotic (%) [2, 9]: 98% and 95%
- Population Fragmented Nuclei (%) [2, 9]: 38%
- Population Healthy Nuclei (%) [2, 9]: 19% and 15%
- Population Hoechst High Intensity Objects (%) [2, 9]: 13% and 8%
- Population Membrane Permeable-Phenotype (%) [2, 9]: 40% and 66%
- Population Mitochondria Different-Phenotype (%) [2, 9]: 56% and 80%
- Population Mitotic Cells (%) [2, 9]: 1% and 4%
- Population Normal (%) [2, 9]: 86% and 91%
- Population Pyknosed Nuclei (%) [2, 9]: 42% and 45%
- Population Tubulin-Different-Phenotype (%) [2, 9]: 54% and 71%
- Total Cell Count [2, 9]: 222 and 146
- Population Apoptotic (%) [3, 4]: 39% and 54%
- Population Fragmented Nuclei (%) [3, 4]: 5% and 7%
- Population Healthy Nuclei (%) [3, 4]: 82% and 74%
- Population Hoechst High Intensity Objects (%) [3, 4]: 6% and 11%
- Population Membrane Permeable-Phenotype (%) [3, 4]: 0%
- Population Mitochondria Different-Phenotype (%) [3, 4]: 50% and 68%
- Population Mitotic Cells (%) [3, 4]: 60% and 46%
- Population Normal (%) [3, 4]: 93% and 88%
- Population Pyknosed Nuclei (%) [3, 4]: 11% and 18%
- Population Tubulin-Different-Phenotype (%) [3, 4]: 49% and 35%
- Total Cell Count [3, 4]: 430 and 311
- Population Apoptotic (%) [3, 5]: 62% and 79%
- Population Fragmented Nuclei (%) [3, 5]: 10% and 7%
- Population Healthy Nuclei (%) [3, 5]: 60% and 64%
- Population Hoechst High Intensity Objects (%) [3, 5]: 19% and 25%
- Population Membrane Permeable-Phenotype (%) [3, 5]: 0%
- Population Mitochondria Different-Phenotype (%) [3, 5]: 89% and 87%
- Population Mitotic Cells (%) [3, 5]: 37% and 20%
- Population Normal (%) [3, 5]: 80% and 74%
- Population Pyknosed Nuclei (%) [3, 5]: 28% and 27%
- Population Tubulin-Different-Phenotype (%) [3, 5]: 81% and 66%
- Total Cell Count [3, 5]: 285 and 237
- Population Apoptotic (%) [3, 6]: 33% and 48%
- Population Fragmented Nuclei (%) [3, 6]: 9% and 4%
- Population Healthy Nuclei (%) [3, 6]: 77% and 82%
- Population Hoechst High Intensity Objects (%) [3, 6]: 6% and 8%
- Population Membrane Permeable-Phenotype (%) [3, 6]: 2% and 0%
- Population Mitochondria Different-Phenotype (%) [3, 6]: 42% and 55%
- Population Mitotic Cells (%) [3, 6]: 66% and 51%
- Population Normal (%) [3, 6]: 93% and 91%
- Population Pyknosed Nuclei (%) [3, 6]: 13% and 12%
- Population Tubulin-Different-Phenotype (%) [3, 6]: 40% and 30%
- Total Cell Count [3, 6]: 553 and 394
- Population Apoptotic (%) [3, 7]: 81% and 84%
- Population Fragmented Nuclei (%) [3, 7]: 10% and 12%
- Population Healthy Nuclei (%) [3, 7]: 57% and 54%
- Population Hoechst High Intensity Objects (%) [3, 7]: 27% and 34%
- Population Membrane Permeable-Phenotype (%) [3, 7]: 0%
- Population Mitochondria Different-Phenotype (%) [3, 7]: 94% and 100%
- Population Mitotic Cells (%) [3, 7]: 18% and 15%
- Population Normal (%) [3, 7]: 72% and 65%
- Population Pyknosed Nuclei (%) [3, 7]: 31% and 32%
- Population Tubulin-Different-Phenotype (%) [3, 7]: 77% and 69%
- Total Cell Count [3, 7]: 285 and 215
- Population Apoptotic (%) [3, 8]: 27% and 48%
- Population Fragmented Nuclei (%) [3, 8]: 13% and 9%
- Population Healthy Nuclei (%) [3, 8]: 77% and 84%
- Population Hoechst High Intensity Objects (%) [3, 8]: 5%
- Population Membrane Permeable-Phenotype (%) [3, 8]: 1% and 0%
- Population Mitochondria Different-Phenotype (%) [3, 8]: 31% and 33%
- Population Mitotic Cells (%) [3, 8]: 72% and 51%
- Population Normal (%) [3, 8]: 94%
- Population Pyknosed Nuclei (%) [3, 8]: 8% and 6%
- Population Tubulin-Different-Phenotype (%) [3, 8]: 33% and 21%
- Total Cell Count [3, 8]: 869 and 601
- Population Apoptotic (%) [3, 9]: 75% and 61%
- Population Fragmented Nuclei (%) [3, 9]: 29% and 31%
- Population Healthy Nuclei (%) [3, 9]: 30%
- Population Hoechst High Intensity Objects (%) [3, 9]: 52% and 60%
- Population Membrane Permeable-Phenotype (%) [3, 9]: 0%
- Population Mitochondria Different-Phenotype (%) [3, 9]: 88% and 92%
- Population Mitotic Cells (%) [3, 9]: 24% and 38%
- Population Normal (%) [3, 9]: 47% and 40%
- Population Pyknosed Nuclei (%) [3, 9]: 40% and 37%
- Population Tubulin-Different-Phenotype (%) [3, 9]: 58% and 64%
- Total Cell Count [3, 9]: 235 and 205
